Data set [1] deals with Renin (Homo sapiens) (UniProt P00797). In words: Maximum hypotensive activity, the magnitude of the human renin dependent blood pressure component was measured (administered intravenously.).
Data set [2] shares this target. As to the kind of experiment: Maximum hypotensive activity, the magnitude of the human renin dependent blood pressure component was measured. (administered perorally).
The target is the same in data set [3]. As to the kind of experiment: Tested in vitro for inhibitory activity against plasma renin in human plasma.
A short description of data set [4]: Solubility in water at 37 degrees Centigrade. The format is physicochemical. Particulars: read-out: S. A digest of the protocol: (§1)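 Visual estimate: compound added to distilled water in a series of clear tubes at 1-100 mg/mL, tubes shaken, observed first at 25 °C and again after 30 min in a 37 °C water bath.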
A short description of data set [5]: Solubility in water at 25 degrees Centigrade. The format is physicochemical. The settings on record: read-out: S. A digest of the protocol: as §1

≈ marks a conversion by molar mass, not a printed value. *1 amine or outer side, *2 acyl side, *3 side chain or, on linkers, in order; H or OH if unused. Where a SMILES comes first, the peptide text is derived from it. [ ]: non-standard residue; d: D form. The star is where a group is joined. Leuψ((S)CH(OH)CH2)dVal = CC(C)C[C@H](N[*:1])[C@@H](O)C[C@@H](C(=O)[*:2])C(C)C; X2 = OC[C@H]1O[C@H](O)[C@H](N*)[C@@H](O)[C@H]1O; NMeH = CN[C@@H](Cc1c[nH]cn1)C(=O)O; NHCH2(2-pyridyl) = c1ccc(CN*)nc1; NHC(CH2OH)3 = OCC(CO)(CO)N*; Boc = CC(C)(C)OC(=O)*; CO = O=C([*:1])[*:2] Some results are limits rather than exact numbers.

Sequence of Renin (Homo sapiens) (P00797 whole entry, looked up): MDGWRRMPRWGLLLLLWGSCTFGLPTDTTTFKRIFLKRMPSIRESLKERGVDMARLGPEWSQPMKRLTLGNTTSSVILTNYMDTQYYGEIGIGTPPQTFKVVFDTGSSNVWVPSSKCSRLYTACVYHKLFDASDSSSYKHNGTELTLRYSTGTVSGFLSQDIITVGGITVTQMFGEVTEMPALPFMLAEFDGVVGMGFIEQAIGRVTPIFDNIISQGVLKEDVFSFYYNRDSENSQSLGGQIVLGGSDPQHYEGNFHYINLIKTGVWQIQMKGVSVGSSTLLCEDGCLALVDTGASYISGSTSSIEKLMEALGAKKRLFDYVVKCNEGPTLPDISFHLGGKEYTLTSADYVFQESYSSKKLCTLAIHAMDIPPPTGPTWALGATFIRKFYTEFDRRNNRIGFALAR

With `CC[C@H](C)[C@H](NC(=O)[C@H](C[C@H](O)[C@H](CC(C)C)NC(=O)[C@H](Cc1c[nH]cn1)N(C)C(=O)[C@H](Cc1ccccc1)NC(=O)[C@@H]1CCCN1C(=O)N[C@@H]1[C@@H](O)[C@@H](O)[C@@H](CO)O[C@@H]1O)C(C)C)C(=O)NCc1ccccn1` ({X2-CO}-PF[NMeH][Leuψ((S)CH(OH)CH2)dVal]I-{NHCH2(2-pyridyl)}), the Hypotensive activity at Renin (Homo sapiens) [1] is 36 mmHg; at Renin (Homo sapiens) [2], 37 mmHg.

With `CC[C@H](C)[C@H](NC(=O)[C@H](C[C@H](O)[C@H](CC(C)C)NC(=O)[C@H](Cc1c[nH]cn1)N(C)C(=O)[C@H](Cc1ccccc1)NC(=O)[C@@H]1CCCN1C(=O)NC(CO)(CO)CO)C(C)C)C(=O)NCc1ccccn1` ({NHC(CH2OH)3-CO}-PF[NMeH][Leuψ((S)CH(OH)CH2)dVal]I-{NHCH2(2-pyridyl)}), the IC50 at Renin (Homo sapiens) [3] is 0.33 nM. Also, the Hypotensive activity at Renin (Homo sapiens) [1] is 40 mmHg; on Renin (Homo sapiens) [2] it was 38 mmHg. The solubility in data set [4] and in data set [5] was 1000 µg/mL (≈ 1020 µM) in each case.

Turning to `CC[C@H](C)[C@H](NC(=O)[C@H](C[C@H](O)[C@H](CC(C)C)NC(=O)[C@H](Cc1c[nH]cn1)N(C)C(=O)[C@H](Cc1ccccc1)NC(=O)[C@@H]1CCCN1C(=O)OC(C)(C)C)C(C)C)C(=O)NC(CO)(CO)CO` (Boc-PF[NMeH][Leuψ((S)CH(OH)CH2)dVal]I-{NHC(CH2OH)3}), half-maximal inhibition against Renin (Homo sapiens) [3] (IC50) required 0.26 nM. Besides, the Hypotensive activity is 30 mmHg at Renin (Homo sapiens) [1] and 35 mmHg on Renin (Homo sapiens) [2]. The values for the solubility in data set [4] and in data set [5] were less than 1000 µg/mL and 1000 µg/mL (≈ 1060 µM), respectively.

The molecule `CC[C@H](C)[C@H](NC(=O)[C@H](C[C@H](O)[C@H](CC(C)C)NC(=O)[C@H](Cc1c[nH]cn1)N(C)C(=O)[C@H](Cc1ccccc1)NC(=O)[C@@H]1CCCN1C(=O)OC(C)(C)C)C(C)C)C(=O)NCc1ccccn1` (Boc-PF[NMeH][Leuψ((S)CH(OH)CH2)dVal]I-{NHCH2(2-pyridyl)}) came in with an IC50 against Renin (Homo sapiens) [3] of 0.26 nM. The Hypotensive activity worked out at 25 mmHg on Renin (Homo sapiens) [1] and 24 mmHg at Renin (Homo sapiens) [2]. The solubility in data set [4] and in data set [5] was less than 1000 µg/mL throughout.

For the molecule `CC[C@H](C)[C@H](NC(=O)[C@H](C[C@H](O)[C@H](CC(C)C)NC(=O)[C@H](Cc1cnc[nH]1)N(C)C(=O)[C@H](Cc1ccccc1)NC(=O)[C@@H]1CCCN1C(=O)N[C@@H]1[C@@H](O)[C@@H](O)[C@@H](CO)O[C@@H]1O)C(C)C)C(=O)NCc1ccccn1` ({X2-CO}-PF[NMeH][Leuψ((S)CH(OH)CH2)dVal]I-{NHCH2(2-pyridyl)}), the IC50 at Renin (Homo sapiens) [3] was determined as 0.49 nM. The solubility in data set [4] and in data set [5] was less than 2000 µg/mL each time.

In general, IC50 refers to the concentration at which inhibition is half-maximal.

The record behind these values is ChEMBL document CHEMBL1124884, “Potent renin inhibitory peptides containing hydrophilic end groups” (J Med Chem, 1990).
